Tests used:
[1] = tested on: HeLa; assay: Growth inhibition of human HeLa cells after 72 hrs by MTT assay; assay type: functional, cell-based
Summary of the method: (§1)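 Cells were seeded on day 0 at 1 × 10⁴–3 × 10⁴ cells/mL according to doubling time. Compound was added in 10-fold dilutions (10⁻⁸–10⁻⁴ M) from DMSO stocks (final DMSO ≤0.25%, solvent control run) and incubated 72 h. Percentage of growth was calculated, four parallel samples in three experiments. IC50 was derived by linear regression between the concentrations bracketing PG 50; if none fell below, the result was reported as >highest concentration.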

[2] = tested on: MIA PaCa-2; assay: Growth inhibition of human MIAPaCa2 cells after 72 hrs by MTT assay; assay type: functional, cell-based; conditions: MIA PaCa-2, 72 h; summary of the method: as §1
[3] = tested on: SW-620; assay: Growth inhibition of human SW620 cells after 72 hrs by MTT assay; assay type: functional, cell-based; conditions: SW-620, 72 h; summary of the method: as §1
[4] = tested on: MCF7; assay: Growth inhibition of human MCF7 cells after 72 hrs by MTT assay; assay type: functional, cell-based; conditions: MCF7, 72 h
Summary of the method: as §1, with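 “time.” for “time. Compound was added in 10-fold dilutions (10⁻⁸–10⁻⁴ M) from DMSO stocks (final DMSO ≤0.25%, solvent control run) and incubated 72 h.”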

[5] = tested on: NCI-H460; assay: Growth inhibition of human H460 cells after 72 hrs by MTT assay; assay type: functional, cell-based; conditions: NCI-H460, 72 h; summary of the method: as §1
[6] = tested on: HaCaT; assay: Growth inhibition of human HaCaT cells after 72 hrs by MTT assay; assay type: cell-based; summary of the method: as §1
[7] = tested on: HeLa; assay: Cell cycle arrest in human HeLa cells assessed as accumulation at subG1 phase at 10 uM after 72 hrs by flow cytometry; assay type: functional
Summary of the method: (§2)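 HeLa cells seeded at 2 × 10⁵ per well; compound added after 24 h. At 24, 48 and 72 h, attached and floating cells were pooled, PBS-washed, fixed in 70% ethanol, then stained with propidium iodide plus RNase A. Flow cytometry counted 20 000 events, and phase percentages came from DNA histograms. At least two experiments in triplicate; Student t-test (p < 0.05).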

[8] = tested on: HeLa; assay: Cell cycle arrest in human HeLa cells assessed as accumulation at subG1 phase at 10 uM after 48 hrs by flow cytometry; assay type: functional; summary of the method: as §2
[9] = tested on: HeLa; assay: Cell cycle arrest in human HeLa cells assessed as accumulation at subG1 phase at 10 uM after 24 hrs by flow cytometry; assay type: functional; summary of the method: as §2
[10] = tested on: HeLa; assay: Cell cycle arrest in human HeLa cells assessed as accumulation at G2/M phase at 10 uM after 48 hrs by flow cytometry; assay type: functional; summary of the method: as §2
[11] = tested on: HeLa; assay: Cell cycle arrest in human HeLa cells assessed as accumulation at G2/M phase at 10 uM after 72 hrs by flow cytometry; assay type: functional; summary of the method: as §2
[12] = tested on: HeLa; assay: Cell cycle arrest in human HeLa cells assessed as accumulation at G2/M phase at 10 uM after 24 hrs by flow cytometry; assay type: functional; summary of the method: as §2
[13] = tested on: HeLa; assay: Cell cycle arrest in human HeLa cells assessed as accumulation at S phase at 10 uM after 72 hrs by flow cytometry; assay type: functional; summary of the method: as §2
[14] = tested on: HeLa; assay: Cell cycle arrest in human HeLa cells assessed as accumulation at S phase at 10 uM after 48 hrs by flow cytometry; assay type: functional; summary of the method: as §2
[15] = tested on: HeLa; assay: Cell cycle arrest in human HeLa cells assessed as accumulation at S phase at 10 uM after 24 hrs by flow cytometry; assay type: functional; summary of the method: as §2
[16] = tested on: HeLa; assay: Cell cycle arrest in human HeLa cells assessed as accumulation at G0/G1 phase at 10 uM after 72 hrs by flow cytometry; assay type: functional; summary of the method: as §2
[17] = tested on: HeLa; assay: Cell cycle arrest in human HeLa cells assessed as accumulation at G0/G1 phase at 10 uM after 48 hrs by flow cytometry; assay type: functional; summary of the method: as §2
[18] = tested on: HeLa; assay: Cell cycle arrest in human HeLa cells assessed as accumulation at G0/G1 phase at 10 uM after 24 hrs by flow cytometry; assay type: functional; summary of the method: as §2
[19] = tested on: HeLa; assay: Cell cycle arrest in human HeLa cells assessed as accumulation at subG1 phase at 20 uM after 48 hrs by flow cytometry; assay type: functional
Summary of the method: (§3)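 Seeded 2 × 10⁵ cells per well; compound added after 24 h. At 24, 48 and 72 h post-treatment, attached cells were trypsinized and pooled with floating cells. Cells were PBS-washed, fixed in 70% ethanol, then stained with propidium iodide plus RNase A. DNA histograms came from 20 000 events per sample and gave the phase percentages. At least two experiments were run in triplicate, with Student t-test (p < 0.05).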

[20] = tested on: HeLa; assay: Cell cycle arrest in human HeLa cells assessed as accumulation at subG1 phase at 20 uM after 24 hrs by flow cytometry; assay type: functional; summary of the method: as §3
[21] = tested on: HeLa; assay: Cell cycle arrest in human HeLa cells assessed as accumulation at subG1 phase at 20 uM after 72 hrs by flow cytometry; assay type: functional; summary of the method: as §3
[22] = tested on: HeLa; assay: Cell cycle arrest in human HeLa cells assessed as accumulation at G0/G1 phase at 20 uM after 24 hrs by flow cytometry; assay type: functional; summary of the method: as §3
[23] = tested on: HeLa; assay: Cell cycle arrest in human HeLa cells assessed as accumulation at G0/G1 phase at 20 uM after 48 hrs by flow cytometry; assay type: functional; summary of the method: as §3
[24] = tested on: HeLa; assay: Cell cycle arrest in human HeLa cells assessed as accumulation at G0/G1 phase at 20 uM after 72 hrs by flow cytometry; assay type: functional; summary of the method: as §3
[25] = tested on: HeLa; assay: Cell cycle arrest in human HeLa cells assessed as accumulation at S phase at 20 uM after 24 hrs by flow cytometry; assay type: functional; summary of the method: as §3
[26] = tested on: HeLa; assay: Cell cycle arrest in human HeLa cells assessed as accumulation at S phase at 20 uM after 48 hrs by flow cytometry; assay type: functional; summary of the method: as §3
[27] = tested on: HeLa; assay: Cell cycle arrest in human HeLa cells assessed as accumulation at S phase at 20 uM after 72 hrs by flow cytometry; assay type: functional; summary of the method: as §3
[28] = tested on: HeLa; assay: Cell cycle arrest in human HeLa cells assessed as accumulation at G2/M phase at 20 uM after 24 hrs by flow cytometry; assay type: functional; summary of the method: as §3
[29] = tested on: HeLa; assay: Cell cycle arrest in human HeLa cells assessed as accumulation at G2/M phase at 20 uM after 48 hrs by flow cytometry; assay type: functional; summary of the method: as §3
[30] = tested on: HeLa; assay: Cell cycle arrest in human HeLa cells assessed as accumulation at G2/M phase at 20 uM after 72 hrs by flow cytometry; assay type: functional; summary of the method: as §3

Row | Compound | IC50 [1] [µM] | IC50 [2] [µM] | IC50 [3] [µM] | IC50 [4] [µM] | IC50 [5] [µM] | also measured
1 | O=C(CCl)Nc1cn(COC(CO)CO)c(=O)[nH]c1=O | 12 | 18 | 19 | 32 | 24 | IC50 [6]: > 100 µM
2 | Nc1cn(COC(CO)CO)c(=O)[nH]c1=O | > 100 | > 100 | > 100 | > 100 | > 100 | –
3 | O=c1[nH]cc(F)c(=O)[nH]1 [FLUOROURACIL] | 4 | 10 | 9 | – | 2 | Activity [7]: 26%; Activity [8]: 12%; Activity [9]: 10%; Activity [10]: 0%; Activity [11]: 0%; IC50 [6]: 0.4 µM; Activity [12]: 1%; Activity [13]: 43%; Activity [14]: 41%; Activity [15]: 39%; Activity [16]: 57%; Activity [17]: 59%; Activity [18]: 60%
4 | Cn1cc(CO)c(N)nc1=O | > 100 | > 100 | > 100 | > 100 | > 100 | –
5 | O=C(CCl)Nc1c[nH]c(=O)[nH]c1=O | 4 | 17 | 12 | 15 | 14 | IC50 [6]: > 100 µM; Activity [19]: 14%; Activity [20]: 12%; Activity [21]: 25%; Activity [22]: 50%; Activity [23]: 48%; Activity [24]: 50%; Activity [25]: 43%; Activity [26]: 45%; Activity [27]: 48%; Activity [28]: 6%; Activity [29]: 7%; Activity [30]: 8%
6 | O=c1[nH]c(=O)n(COC(CO)CO)cc1O | > 100 | > 100 | > 100 | > 100 | > 100 | –
7 | NCC(=O)Nc1c[nH]c(=O)[nH]c1=O | > 100 | > 100 | > 100 | > 100 | > 100 | –
8 | Cc1c(I)c(=O)[nH]c(=O)n1COC(CO)CO [IODMETACYCLUR] | 73 | > 100 | > 100 | > 100 | > 100 | –
9 | O=c1nc(NO)cc[nH]1 [N4-hydroxycytosine] | > 100 | > 100 | > 100 | > 100 | > 100 | –
10 | Cn1ccc(N)nc1=O | 12 | > 100 | > 100 | > 100 | > 100 | –
11 | CC(C)(C)OC(=O)NCCNCC(=O)Nc1c[nH]c(=O)[nH]c1=O | 50 | 50 | 50 | > 100 | > 100 | –
12 | O=c1ccn(COC(CO)CO)c(=O)[nH]1 | > 100 | > 100 | > 100 | > 100 | > 100 | –
13 | Cc1cc(=O)[nH]c(=O)n1COC(CO)CO | > 100 | > 100 | > 100 | > 100 | > 100 | –
14 | COc1ccc(CSCCN(CCSCc2ccc(OC)cc2)CC(=O)Nc2c[nH]c(=O)[nH]c2=O)cc1 | 4 | 3 | 70 | > 100 | 76 | IC50 [6]: 9 µM; Activity [19]: 24%; Activity [20]: 17%; Activity [21]: 58%; Activity [22]: 56%; Activity [23]: 59%; Activity [24]: 43%; Activity [25]: 24%; Activity [26]: 27%; Activity [27]: 44%; Activity [28]: 20%; Activity [29]: 13%; Activity [30]: 13%
15 | O=c1[nH]c(=O)n(COC(CO)CO)cc1I [IODACYCLUR] | 30 | > 100 | > 100 | > 100 | > 100 | –
16 | Cc1ccc(S(=O)(=O)Nc2ccn(C)c(=O)n2)cc1 | > 100 | > 100 | > 100 | > 100 | > 100 | –
17 | Cc1ccc(S(=O)(=O)Nc2cc[nH]c(=O)n2)cc1 | > 100 | > 100 | > 100 | 27 | > 100 | –
18 | N[C@H](CSCC(=O)Nc1c[nH]c(=O)[nH]c1=O)C(=O)O | 86 | 80 | 70 | > 100 | > 100 | –
19 | CSc1cc[nH]c(=O)n1 | > 100 | > 100 | > 100 | > 100 | > 100 | –

Source: ChEMBL document CHEMBL1138552, “Synthesis of modified pyrimidine bases and positive impact of chemically reactive substituents on their in vitro antiproliferative activity” (Eur J Med Chem, 2009)
